Screening results as filed in PubChem.
Shown are actives, neighbours in structure and some others; about 6.8% of the full set was active somewhere.
core dimer inh = HCV core protein dimerization inhibition | AID 1899 | inhibition, % at 5 µM | TR-FRET GST/Flag-core106 dimerization, 1536-well | actives 0.33% (n = 300,000);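 active means inhibition above the mean of all tested compounds plus 3 SD, set per screening campaign, cut at about 45% in these data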
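Assay system: tagged HCV core106 pair (GST and Flag); medium: KF-containing HEPES buffer, pH 7.45, DTT, CHAPS, BSA; also added: Eu donor and XL665 acceptor anti-tag antibodies; dosing: 5 µM single dose; timing: compound-protein-antibody incubation 4 h at 22.5 °C; signal: TR-FRET 671 and 617 nm emission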
HSF-1 act = increases HSF-1 driven luciferase reporter signal. actives 1.7% (n = 300,000). NIH3T3-HGL HSF-1 luciferase reporter, MG132, 8 h; 100% = twice DMSO control signal. activation, % at 9 µM;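 active means mean replicate activation of at least 50% with a set share of replicates each reaching 50%; inconclusive means only one of those two conditions met; inactive means mean below 50% and too few replicates reaching it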;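 further: 0% = median of the neutral control wells and 100% = twice that signal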
HSF1 inhib = HSF1 inhibition. NIH3T3-HGL HSE-luciferase, MG132-induced, luminescence 8 h; hits give low values. activity change, negative = inhibition, % at 7.5 µM (by protocol). actives 0.77% (n = 300,000);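 active means more than half of replicate wells show activity change below -50%, luminescence cut by over half; inconclusive means some wells, but at most half, below -50%; inactive means no replicate well below -50%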;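 further: luciferase reports HSF-1 transcriptional activity via heat shock element; 0% = median of DMSO wells and -100% = zero luminescence signal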
AI-2 QS mod = modulates the Vibrio harveyi AI-2 quorum sensing system; Vibrio harveyi JMH597 AI-2 luminescence/OD600 ratio, 9 h; hits give low values; strain lacks LuxN and CqsS sensors; 0 = neutral-control median; activity change, % at 7.5 µM; actives 0.4% (n = 300,000); AID 2094; in the data active means activity change below about -75%, passing the limit was not always enough; inconclusive means no clear call, values can overlap the other calls;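 further: luminescence divided by OD600 gain over 9 h not by final OD600 alone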
PHOSPHO1 inh = inhibitors of human PHOSPHO1 phosphatase | Q8TCT1 | recombinant PHOSPHO1, absorbance phosphatase assay | inhibition, % at 13.3 µM | actives 1.1% (n = 290,000); in the data active means inhibition above about 60%
Target sequence (Q8TCT1 whole entry, looked up): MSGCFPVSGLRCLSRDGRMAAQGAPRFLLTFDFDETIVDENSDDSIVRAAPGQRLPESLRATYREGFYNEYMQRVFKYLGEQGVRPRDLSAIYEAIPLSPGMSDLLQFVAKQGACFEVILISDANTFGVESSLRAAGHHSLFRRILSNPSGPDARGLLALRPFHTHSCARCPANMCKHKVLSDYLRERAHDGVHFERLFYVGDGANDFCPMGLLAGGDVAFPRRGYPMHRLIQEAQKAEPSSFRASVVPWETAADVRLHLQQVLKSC
ALR inh = inhibitors of human sulfhydryl oxidase ALR; purified ALR, DTT oxidation, H2O2 HRP-luminol luminescence; inhibition, % (test concentration not listed); actives 3.8% (n = 290,000);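 active means mean replicate inhibition above about 79%, with every replicate also reaching it, limit read from the data; inconclusive means only one of the two criteria met; inactive means mean below limit and not every replicate reaching it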
Target sequence (P55789 whole entry, looked up): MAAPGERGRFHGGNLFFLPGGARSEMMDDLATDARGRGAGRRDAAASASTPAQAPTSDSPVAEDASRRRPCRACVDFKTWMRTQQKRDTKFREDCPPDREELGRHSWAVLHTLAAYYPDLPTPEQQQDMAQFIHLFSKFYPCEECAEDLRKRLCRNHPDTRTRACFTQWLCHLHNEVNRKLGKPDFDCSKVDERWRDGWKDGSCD
An asterisk follows results filed as active; u = inconclusive; x = not tested or not shown; ! = a repeat was not active.

SMILES	core dimer inh	HSF-1 act	HSF1 inhib	AI-2 QS mod	PHOSPHO1 inh	ALR inh
COc1ccccc1-n1c(-c2cc(-c3ccc(F)cc3)n[nH]2)n[nH]c1=S	3	6	-1	18	4	77*
COc1ccc(NC(=O)COC(=O)C2CC(=O)N(CCc3ccc(OC)c(OC)c3)C2)cc1Cl (stereo not drawn)	x	x	x	x	x	-9
CC(=O)N[C@@H](Cc1c[nH]c2ccccc12)C(=O)NCc1ccccc1	-1	65*	15	17	-2	-6
CC(=O)N1CCC(=NNC(=O)c2cccs2)CC1	3	55*	19	16	-3	77*
O=C(NCCCSc1ccccc1)c1cc(Cl)ccc1O	x	10	6	7	20	-1
COc1ccc(CNc2ccccc2)cc1Br	2	-10	-8	-13	-1	83*
Cc1cc(-c2csc(N)n2)c(C)n1Cc1ccco1	2	-4	-1	3	61*	-3
Cc1c(Cl)cccc1NC(=S)N1CCN(Cc2ccc3c(c2)OCO3)CC1	0	5	-1	19	-3	0
Cc1ccc(/C=C2/NC(=O)N(Cc3ccc(Br)cc3)C2=O)o1	-1	59*	33	15	0	x
C/C=C\C=C\C(=O)Nc1cccc(C2=NOC3(C2)C[C@H](C(N)=O)N(C(=O)c2ccccc2C(=O)c2ccccc2)C3)c1 (stereo partly drawn)	50*	-3	-6	26	-9	-3
CCc1cc(C(=O)N/N=C/c2c(C)[nH]c3ccccc23)cs1	-20	4	6	4	-4	7
Cc1cccn2cc(-c3ccccc3)nc12	-3	69*	30	12	8	x
CC(=O)Nc1ccc(S(=O)(=O)Nc2nc3ccccc3nc2Nc2ccccc2)cc1	-4	4	1	16	-1	x
CSc1nsc(SCC(=O)Nc2ccc(O)c(C(=O)O)c2)n1	1	10	-10	24	11	82*
CN1C(C(=O)Nc2cccc(O)c2)=CC(c2ccco2)=NS1(=O)=O	-3	-9	-8	8	23	12
COCCNC(=O)c1onc(CSc2ccc(C(C)C)cc2)c1C(=O)O	-11	-9	0	14	42	89*
Cc1cc(S(=O)(=O)Nc2ccc3cn[nH]c3c2)c(C)cc1Cl	-6	42	11	x	6	0
COc1ccc(NC(=S)NNc2ccc(S(=O)(=O)Nc3ccccc3C(=O)O)cc2[N+](=O)[O-])cc1	-9	-2	-5	15	-74	99*
CCN(CCCNC(=O)C1CCC(=O)N1Cc1ccc(C)cc1)c1cccc(C)c1 (stereo not drawn)	-7	85*	59	11	13	99*
Cc1cccc(N/N=C/c2ccc(O)c(O)c2O)c1	1	-7	4	58	-47	79*
Cc1csc(C(C)N(C)C(=O)CCc2nnc(CCc3ccccc3)o2)n1 (stereo not drawn)	2	-9	0	15	52	-18
CCCC(=O)N1CCN(c2ccc(NC(=O)c3cccs3)cc2)CC1	1	53*	30	12	-10	15
COc1ccc(NC(=O)CSc2nnc(C3CCCCC3)n2-c2ccccc2)cc1	15	5	0	11	43	-4
CC1CCc2nc(NC(=O)C3COc4ccccc4O3)sc2C1 (stereo not drawn)	-5	-75	-71*	43	-18	0
c1ccc2[nH]c(-c3ccnc4ccccc34)nc2c1	8	24	10	17	89*!	-4
SMILES	core dimer inh	HSF-1 act	HSF1 inhib	AI-2 QS mod	PHOSPHO1 inh	ALR inh
Cc1cccc(C)c1NC(=O)CSc1nnc(-c2cccnc2)o1	0	-13	1	-11	2	-4
CC1CCN(C(=O)c2ccc(-c3ccccc3Cl)o2)CC1	1	56*	38	35	x	x
O=C(Cc1coc2ccc3ccccc3c12)N1CCN(c2ncccn2)CC1	53*	7	-2	6	4	x
CCCCOc1ccc(S(N)(=O)=O)cc1	3	-21	-9	5	0	-2
CCOc1ccccc1NC(=O)CSc1nnc(-c2cccnc2)o1	-1	8	-1	23	x	-49
COc1ccc(C(=O)Nc2nc3ccccc3s2)cc1OC	0	71*	36	17	-15	-9
CC(=O)c1ccc2c(c1)N(C)c1ccccc1S2	-26	-60	u	4	21	x
C=CCN(CC=C)S(=O)(=O)c1ccc(NC(=S)NC(=O)/C=C/c2ccc(C)cc2)cc1	17	-8	-2	19	-2	-5
Cc1ccc(C)c(N2CCN(C(=O)c3ccc(CS(=O)(=O)c4ccccc4C)o3)CC2)c1	3	-15	-11	34	-34	15
Cc1ccn2c(=O)nc(SCC(=O)N3N=C(c4cccs4)CC3c3ccc(F)cc3)nc2c1 (stereo not drawn)	32	16	3	26	x	-9
CCOc1ccc(C2c3c(oc4cc(C)c(C)cc4c3=O)C(=O)N2CCCN2CCOCC2)cc1 (stereo not drawn)	2	-5	-6	8	-5	32
COC(=O)CSc1ccc(C#N)c(SCC(=O)OC)c1	-1	9	-4	33	50	99*
Cn1c(C2CCCN2C(=O)OC(C)(C)C)n[nH]c1=S (stereo not drawn)	-1	3	1	4	97*	9
COc1ccccc1OCC(=O)N1CCCC(Nc2ccc(C)c(C)c2)C1 (stereo not drawn)	2	-9	1	38	28	98*
COc1ccc(-c2cc(-c3ccc(Cl)cc3)n[nH]2)c(O)c1	2	94*	62	-12	-2	0
O=C(N/N=C/c1ccco1)c1ccc(NC(=O)c2ccc(Cl)cc2)cc1	-12	-9	-7	-5	24	x
O=C(Nc1ccc([N+](=O)[O-])cc1)C1C(c2ccccc2)=C1c1ccccc1	16	178*	165	10	6	-8
CCc1n[nH]c(=S)n1/N=C/c1ccc(N(C)c2ccccc2)cc1	8	4	3	3	46	3
CCOc1ccc(-n2c(Cc3cc(=O)[nH]c(=O)[nH]3)nnc2SC(C)C(=O)OC)cc1 (stereo not drawn)	5	3	-4	21	-15	93*
N#C/C(=C(/O)CSc1nnc(Cc2cccs2)n1C1CCCCC1)c1nc2ccccc2[nH]1	63*	-2	8	33	44	-2
CC(On1c(-c2ccccc2)nc2ccc(Cl)cc21)C(=O)O (stereo not drawn)	-9	27	21	5	-10	-8
O=[N+]([O-])c1cc([N+](=O)[O-])c(N2CCOCC2)cc1NCc1ccccc1	7	109*	48	-1	4	-11
CCOC(=O)Cc1cnc(NC(=O)NC(C(=O)OCC)(c2ccccc2)C(F)(F)F)s1 (stereo not drawn)	-2	113*	52	63	-28	14
COc1ccc(CCNC(=O)CN(c2ccc(OC)c(OC)c2)S(C)(=O)=O)cc1OC	4	-73	-66*	10	10	-10
S=C(N/N=C/c1ccccc1Cl)Nc1ccccc1	1	72*	30	12	8	-8
